ChEMBL document CHEMBL1122777, “Effect of tellurium position on the myocardial uptake of radioiodinated 18-iodotellura-17-octadecenoic acid analogues” (1984)

Legend:
Rattus norvegicus [1] = assay: Liver uptake after 5 min was determined in female Fischer rats after [125I]-labeled compound complexed with bovine serum albumin was injected intravenously; type: functional
In short: (§1)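 Female Fischer 344 rats (fed ad libitum) under ether anaesthesia received the ¹²⁵I fatty acid in a lateral tail vein. Dose was ~3.8–4.8 μCi per rat (sp act ~125–240 mCi/mmol), given in 0.5 mL 6% bovine albumin (final ethanol 10%) after filtration. Four rats per time point were used. Tissue radioactivity is % injected dose/g, mean with range, calculated against standards of the injected solution.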

Rattus norvegicus [2] = assay: Blood uptake after 2 hr was determined in female Fischer rats after [125I]-labeled compound complexed with bovine serum albumin was injected intravenously; type: functional; in short: as §1
Rattus norvegicus [3] = assay: Thyroid uptake after 60 min was determined in female Fischer rats after [125I]-labeled compound complexed with bovine serum albumin was injected intravenously; type: functional
In short: (§2)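 Female Fischer 344 rats with free access to food and water. The 125I-labelled fatty acid (~3.8–4.8 μCi; sp act. ~125–240 mCi/mmol) was complexed with 6% bovine serum albumin (10% final ethanol), filtered, and 0.5 mL was injected via a lateral tail vein under ether anaesthesia. Four rats per time point. Values are mean % injected dose/g, calculated against injectate standards. Thyroid weight was taken as 7.5 mg/100 g body weight.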

Rattus norvegicus [4] = assay: Lungs uptake after 2 hr was determined in female Fischer rats after [125I]-labeled compound complexed with bovine serum albumin was injected intravenously; type: functional; in short: as §1
Rattus norvegicus [5] = assay: Thyroid uptake after 5 min was determined in female Fischer rats after [125I]-labeled compound complexed with bovine serum albumin was injected intravenously; type: functional; in short: as §2
Rattus norvegicus [6] = assay: Heart uptake after 2 hr was determined in female Fischer rats after [125I]-labeled compound complexed with bovine serum albumin was injected intravenously; type: functional; in short: as §1
Rattus norvegicus [7] = assay: Lungs uptake after 30 min was determined in female Fischer rats after [125I]-labeled compound complexed with bovine serum albumin was injected intravenously; type: functional; in short: as §1
[8] = Ratio of heart to liver uptake after 30 min was determined in female Fischer rats after [125I]-labeled compound complexed with bovine serum albumin was injected intravenously; type: functional
In short: (§3)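 Female Fischer 344 rats (food and water ad libitum) given the 125I-labelled fatty acid in 6% bovine albumin with 10% final ethanol, filtered, 0.5 mL into a lateral tail vein under ether anaesthesia. Four rats per time point. Tissue activity expressed as % injected dose/g against assayed injectate standards. Mean heart/tissue ratios were calculated from mean %ID/g values.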

[9] = Ratio of heart to kidneys uptake after 60 min was determined in female Fischer rats after [125I]-labeled compound complexed with bovine serum albumin was injected intravenously; type: functional, Heart/Kidney; in short: as §3
Rattus norvegicus [10] = assay: Liver uptake after 1 day was determined in female Fischer rats after [125I]-labeled compound complexed with bovine serum albumin was injected intravenously; type: functional; in short: as §1
[11] = Ratio of heart to liver uptake after 120 min was determined in female Fischer rats after [125I]-labeled compound complexed with bovine serum albumin was injected intravenously; type: functional; in short: as §3
Rattus norvegicus [12] = assay: Blood uptake after 30 min was determined in female Fischer rats after [125I]-labeled compound complexed with bovine serum albumin was injected intravenously; type: functional; in short: as §1
[13] = Ratio of heart to kidneys uptake after 120 min was determined in female Fischer rats after [125I]-labeled compound complexed with bovine serum albumin was injected intravenously; type: functional, Heart/Kidney; in short: as §3
Rattus norvegicus [14] = assay: Lungs uptake after 60 min was determined in female Fischer rats after [125I]-labeled compound complexed with bovine serum albumin was injected intravenously; type: functional; in short: as §1
Rattus norvegicus [15] = assay: Blood uptake after 4 hr was determined in female Fischer rats after [125I]-labeled compound complexed with bovine serum albumin was injected intravenously; type: functional; in short: as §1
Rattus norvegicus [16] = assay: Heart uptake after 60 min was determined in female Fischer rats after [125I]-labeled compound complexed with bovine serum albumin was injected intravenously; type: functional; in short: as §1
Rattus norvegicus [17] = assay: Blood uptake after 60 min was determined in female Fischer rats after [125I]-labeled compound complexed with bovine serum albumin was injected intravenously; type: functional; in short: as §1
[18] = Ratio of heart to blood uptake after 120 min was determined in female Fischer rats after [125I]-labeled compound complexed with bovine serum albumin was injected intravenously; type: functional; in short: as §3
Rattus norvegicus [19] = assay: Thyroid uptake after 30 min was determined in female Fischer rats after [125I]-labeled compound complexed with bovine serum albumin was injected intravenously; type: functional; in short: as §2
Rattus norvegicus [20] = assay: Blood uptake after 5 min was determined in female Fischer rats after [125I]-labeled compound complexed with bovine serum albumin was injected intravenously; type: functional; in short: as §1
[21] = Ratio of heart to kidneys uptake after 30 min was determined in female Fischer rats after [125I]-labeled compound complexed with bovine serum albumin was injected intravenously; type: functional, Heart/Kidney; in short: as §3
Rattus norvegicus [22] = assay: Blood uptake after 1 day was determined in female Fischer rats after [125I]-labeled compound complexed with bovine serum albumin was injected intravenously; type: functional; in short: as §1
Rattus norvegicus [23] = assay: Lungs uptake after 4 hr was determined in female Fischer rats after [125I]-labeled compound complexed with bovine serum albumin was injected intravenously; type: functional; in short: as §1
Rattus norvegicus [24] = assay: Lungs uptake after 5 min was determined in female Fischer rats after [125I]-labeled compound complexed with bovine serum albumin was injected intravenously; type: functional; in short: as §1
Rattus norvegicus [25] = assay: Heart uptake after 5 min was determined in female Fischer rats after [125I]-labeled compound complexed with bovine serum albumin was injected intravenously; type: functional; in short: as §1
[26] = Ratio of heart to lungs uptake after 60 min was determined in female Fischer rats after [125I]-labeled compound complexed with bovine serum albumin was injected intravenously; type: functional; in short: as §3
[27] = Ratio of heart to blood uptake after 240 min was determined in female Fischer rats after [125I]-labeled compound complexed with bovine serum albumin was injected intravenously; type: functional; in short: as §3
Rattus norvegicus [28] = assay: Liver uptake after 4 hr was determined in female Fischer rats after [125I]-labeled compound complexed with bovine serum albumin was injected intravenously; type: functional; in short: as §1
[29] = Ratio of heart to lungs uptake after 30 min was determined in female Fischer rats after [125I]-labeled compound complexed with bovine serum albumin was injected intravenously; type: functional; in short: as §3
Rattus norvegicus [30] = assay: Liver uptake after 30 min was determined in female Fischer rats after [125I]-labeled compound complexed with bovine serum albumin was injected intravenously; type: functional; in short: as §1
[31] = Ratio of heart to kidneys uptake after 240 min was determined in female Fischer rats after [125I]-labeled compound complexed with bovine serum albumin was injected intravenously; type: functional, Heart/Kidney; in short: as §3
[32] = Ratio of heart to liver uptake after 240 min was determined in female Fischer rats after [125I]-labeled compound complexed with bovine serum albumin was injected intravenously; type: functional; in short: as §3
[33] = Ratio of heart to lungs uptake after 240 min was determined in female Fischer rats after [125I]-labeled compound complexed with bovine serum albumin was injected intravenously; type: functional; in short: as §3
Rattus norvegicus [34] = assay: Heart uptake after 1 day was determined in female Fischer rats after [125I]-labeled compound complexed with bovine serum albumin was injected intravenously; type: functional; in short: as §1
Rattus norvegicus [35] = assay: Liver uptake after 2 hr was determined in female Fischer rats after [125I]-labeled compound complexed with bovine serum albumin was injected intravenously; type: functional; in short: as §1
[36] = Ratio of heart to kidneys uptake after 5 min was determined in female Fischer rats after [125I]-labeled compound complexed with bovine serum albumin was injected intravenously; type: functional, Heart/Kidney; in short: as §3
Rattus norvegicus [37] = assay: Thyroid uptake after 4 hr was determined in female Fischer rats after [125I]-labeled compound complexed with bovine serum albumin was injected intravenously; type: functional; in short: as §2
Rattus norvegicus [38] = assay: Liver uptake after 60 min was determined in female Fischer rats after [125I]-labeled compound complexed with bovine serum albumin was injected intravenously; type: functional; in short: as §1
Rattus norvegicus [39] = assay: Lungs uptake after 3 days was determined in female Fischer rats after [125I]-labeled compound complexed with bovine serum albumin was injected intravenously; type: functional; in short: as §1
[40] = Ratio of heart to lungs uptake after 120 min was determined in female Fischer rats after [125I]-labeled compound complexed with bovine serum albumin was injected intravenously; type: functional; in short: as §3
[41] = Ratio of heart to liver uptake after 60 min was determined in female Fischer rats after [125I]-labeled compound complexed with bovine serum albumin was injected intravenously; type: functional; in short: as §3

O=C(O)CCCCCCC[Te]CCCCCCC/C=C/I
Injected dose/g (Rattus norvegicus [1]): 6.41% | Injected dose/g (Rattus norvegicus [2]): 0.44% | Injected dose/g (Rattus norvegicus [3]): 24.8% | Injected dose/g (Rattus norvegicus [4]): 1.43% | Injected dose/g (Rattus norvegicus [5]): 9.21% | Injected dose/g (Rattus norvegicus [6]): 3.9% | Injected dose/g (Rattus norvegicus [7]): 1.52% | Ratio [8]: 0.66 | Ratio [9]: 3.4 | Injected dose/g (Rattus norvegicus [10]): 1.64% | Ratio [11]: 0.84 | Injected dose/g (Rattus norvegicus [12]): 0.45% | Ratio [13]: 3.1 | Injected dose/g (Rattus norvegicus [14]): 1.57% | Injected dose/g (Rattus norvegicus [15]): 0.53% | Injected dose/g (Rattus norvegicus [16]): 5.17% | Injected dose/g (Rattus norvegicus [17]): 0.36% | Ratio [18]: 9 | Injected dose/g (Rattus norvegicus [19]): 15% | Injected dose/g (Rattus norvegicus [20]): 0.23% | Ratio [21]: 3.7 | Injected dose/g (Rattus norvegicus [22]): 0.46% | Injected dose/g (Rattus norvegicus [23]): 1.21% | Injected dose/g (Rattus norvegicus [24]): 1.63% | Injected dose/g (Rattus norvegicus [25]): 4.83% | Ratio [26]: 3.3 | Ratio [27]: 4 | Injected dose/g (Rattus norvegicus [28]): 3.76% | Ratio [29]: 2.5 | Injected dose/g (Rattus norvegicus [30]): 5.69% | Ratio [31]: 2.9 | Ratio [32]: 0.93 | Ratio [33]: 2.9 | Injected dose/g (Rattus norvegicus [34]): 0.86% | Injected dose/g (Rattus norvegicus [35]): 4.66% | Ratio [36]: 3.1 | Injected dose/g (Rattus norvegicus [37]): 66.9% | Injected dose/g (Rattus norvegicus [38]): 4.87% | Injected dose/g (Rattus norvegicus [39]): 0.34% | Ratio [40]: 2.7 | Ratio [41]: 1.06

O=C(O)CCCCCCCCC[Te]CCCCC/C=C/I
Injected dose/g (Rattus norvegicus [1]): 8.33% | Injected dose/g (Rattus norvegicus [2]): 0.81% | Injected dose/g (Rattus norvegicus [3]): 37% | Injected dose/g (Rattus norvegicus [4]): 2.02% | Injected dose/g (Rattus norvegicus [5]): 29% | Injected dose/g (Rattus norvegicus [6]): 3.8% | Injected dose/g (Rattus norvegicus [7]): 2.06% | Ratio [8]: 0.47 | Ratio [9]: 1 | Injected dose/g (Rattus norvegicus [10]): 0.52% | Ratio [11]: 1.1 | Injected dose/g (Rattus norvegicus [12]): 0.66% | Ratio [13]: 2.5 | Injected dose/g (Rattus norvegicus [14]): 2.07% | Injected dose/g (Rattus norvegicus [15]): 1.03% | Injected dose/g (Rattus norvegicus [16]): 3.63% | Injected dose/g (Rattus norvegicus [17]): 0.67% | Ratio [18]: 5 | Injected dose/g (Rattus norvegicus [19]): 29% | Injected dose/g (Rattus norvegicus [20]): 0.45% | Ratio [21]: 1.5 | Injected dose/g (Rattus norvegicus [22]): 0.62% | Injected dose/g (Rattus norvegicus [23]): 1.59% | Injected dose/g (Rattus norvegicus [24]): 2.49% | Injected dose/g (Rattus norvegicus [25]): 3.09% | Ratio [26]: 1.8 | Ratio [27]: 2 | Injected dose/g (Rattus norvegicus [28]): 2.52% | Ratio [29]: 1.6 | Injected dose/g (Rattus norvegicus [30]): 6.49% | Ratio [31]: 1.7 | Ratio [32]: 0.97 | Ratio [33]: 1.5 | Injected dose/g (Rattus norvegicus [34]): 0.69% | Injected dose/g (Rattus norvegicus [35]): 3.47% | Ratio [36]: 1.4 | Injected dose/g (Rattus norvegicus [37]): 72% | Injected dose/g (Rattus norvegicus [38]): 5.15% | Injected dose/g (Rattus norvegicus [39]): 0.32% | Ratio [40]: 1.9 | Ratio [41]: 0.7
